Results from different studies.
Compare with care: the assays were run in different laboratories. pEC50, pIC50, pKi: −log10 of the molar value.
Target: Mu-type opioid receptor (OPRM1, Homo sapiens, UniProt P35372)

COc1cc(-c2cnc3c(c2)C[C@@]2(OCCCc4ccccc4)[C@H]4Cc5ccc(O)c6c5[C@@]2(CCN4CC2CC2)[C@H]3O6)ccn1
pKi (cell-free assay): > 8.00

COc1ncccc1-c1cnn2ccc(N3CCN(C(=O)OC(C)C)CC3)nc12
pIC50 (cell-free assay): < 4.52

CCCO[C@@]12Cc3cc(-c4ccccc4)cnc3[C@@H]3Oc4c(O)ccc5c4[C@@]31CCN(CC1CC1)[C@@H]2C5
pKi (cell-free assay): 6.30

CC(NCCc1ccc(O)cc1)C(O)c1ccc(O)cc1 (stereo not drawn)
pIC50 (ligand displacement, radioligand): 5.04

CCCCCCCCC[C@@H]1CC(=O)NCC(=O)N[C@H](Cc2ccc(O)cc2)C(=O)NCC(=O)N[C@@H](Cc2ccccc2)C(=O)O1
pIC50 (ligand displacement, radioligand): 4.80

CC(Cc1ccccc1)NCCC(c1ccccc1)c1ccccc1 (stereo not drawn)
pIC50 (ligand displacement, radioligand): 5.74

Cc1cc(O)cc(C)c1C[C@H](N)C(=O)N1Cc2ccccc2C[C@H]1C(=O)NCC(=O)NCc1ccc(N)cc1
pKi (ligand displacement, radioligand; cell membranes): 7.47

Oc1cccc([C@@]23CCC[C@@H](C2)N(CCc2ccccc2)C[C@H]3O)c1 (relative stereo)
pKi (cell-free assay): ~8.30

Cc1cc(O)cc(C)c1C[C@H](N)C(=O)N1Cc2ccccc2C[C@H]1C(=O)NCC(=O)NCc1ccc(Cl)cc1
pKi (ligand displacement, radioligand; cell membranes): 8.54

Clc1ccc(CSc2nnc(-c3ccccn3)n2Cc2ccco2)cc1Cl
pEC50 (β-arrestin recruitment, agonist, imaging): < 4.49

Cc1cccc(C)c1-c1cnc2c(c1)C[C@@]1(OCCCc3ccccc3)[C@H]3Cc4ccc(O)c5c4[C@@]1(CCN3CC1CC1)[C@H]2O5
pKi (cell-free assay): ~6.70

Cc1cc(O)cc(C)c1C[C@H](N)C(=O)N1Cc2ccccc2C[C@H]1C(=O)NCC(=O)NC(c1ccccc1)c1ccccc1
pKi (ligand displacement, radioligand; cell membranes): 8.77
